Measured values from ChEMBL document CHEMBL3046679, “Design, synthesis, and biological activities of arylmethylamine substituted chlorotriazine and methylthiotriazine compounds” (J Agric Food Chem, 2011).
Calls of active or inactive are those of the source. The calls are words filed in the database; no cut-off is given here.

Assays:
Stellaria media [1] = assay: Herbicidal activity against Stellaria media assessed as growth inhibition at 1 kg/ha postemergence treatment by glasshouse test; type: functional; details: post-emergence, read-out: GI
Method in brief: (§1)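 Glasshouse screen with pre- or postemergence application at 1.0 kg/ha. Result given as percent inhibition of plant growth; norflurazon and glyphosate used as controls.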

Triticum aestivum [2] = assay: Phytotoxicity against Triticum aestivum (wheat) plant at 200 ppm; type: organism-based; details: in vivo
Phytophthora infestans [3] = assay: Fungicidal activity against Phytophthora infestans assessed as inhibition of mycelia growth at 200 ppm; type: functional, organism-based
Arabidopsis thaliana = assay: Herbicidal activity against Arabidopsis thaliana assessed as growth inhibition at 10 ppm by 96-well plate test; type: functional; details: read-out: GI
Method in brief: (§2)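 96-well plate herbicide screen: Arabidopsis thaliana at 10 ppm and Poa annua at 32 ppm, two replicates. Plates incubated seven days in a controlled-environment cabinet. Each replicate scored 0 (no visible effect) or 99 (herbicidal effect); values are the mean of the two. Atrazine used as reference.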

Pyrenophora teres [4] = assay: Fungicidal activity against Pyrenophora teres assessed as inhibition of disease development in compound treated leaf pieces at 20 ppm relative to untreated control (barley-preventative); type: functional
Method in brief: (§3)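 Preventative leaf-piece test on host tissue (tomato, vine, wheat or barley). Formulated compound applied at 200, 60 and 20 ppm before spore inoculation. Disease scored 3–9 days after inoculation, depending on the pathogen, as percent inhibition of disease development versus untreated controls. Values are the mean across replicates.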

Brassica napus [5] = assay: Herbicidal activity against Brassica napus (oilseed rape) at 1.5 kg/ha postemergence treatment measured after 10 days by glasshouse test; type: functional; details: post-emergence, 240 h
Method in brief: (§4)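 Glasshouse pre/postemergence test, each treatment in triplicate. Above-ground fresh weight measured 10 days after treatment. Result expressed as percent inhibition versus control, from 0 (no control) to 100 (complete control); glyphosate used as positive control.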

Poa annua = assay: Herbicidal activity against Poa annua assessed as growth inhibition at 32 ppm by 96-well plate test; type: functional; details: read-out: GI; method in brief: as §2
[6] = tested on: Blumeria graminis f. sp. tritici; assay: Fungicidal activity against Blumeria graminis f. sp. tritici assessed as inhibition of disease development in compound treated leaf pieces at 20 ppm relative to untreated control (wheat-preventative); type: functional
Lolium perenne [7] = assay: Herbicidal activity against Lolium perenne (perennial ryegrass) assessed as growth inhibition at 1 kg/ha postemergence treatment by glasshouse test; type: functional; details: post-emergence, read-out: GI; method in brief: as §1
Amaranthus retroflexus [8] = assay: Herbicidal activity against Amaranthus retroflexus assessed as growth inhibition at 1 kg/ha preemergence treatment by glasshouse test; type: functional; details: pre-emergence, read-out: GI; method in brief: as §1
Phytophthora infestans [9] = assay: Fungicidal activity against Phytophthora infestans assessed as inhibition of disease development in compound treated leaf pieces at 60 ppm relative to untreated control (tomato-preventative); type: functional; method in brief: as §3
Puccinia triticina [10] = assay: Fungicidal activity against Puccinia triticina assessed as inhibition of disease development in compound treated leaf pieces at 20 ppm relative to untreated control (wheat-preventative); type: functional; method in brief: as §3
Alternaria solani [11] = assay: Fungicidal activity against Alternaria solani assessed as inhibition of disease development in compound treated leaf pieces at 20 ppm relative to untreated control (tomato-preventative); type: functional; method in brief: as §3
Digitaria sanguinalis [12] = assay: Herbicidal activity against Digitaria sanguinalis (hairy crabgrass) assessed as growth inhibition at 1 kg/ha postemergence treatment by glasshouse test; type: functional; details: post-emergence, read-out: GI; method in brief: as §1
Triticum aestivum [13] = assay: Phytotoxicity against Triticum aestivum (wheat) plant at 60 ppm; type: organism-based; details: in vivo
Zymoseptoria tritici = assay: Fungicidal activity against Zymoseptoria tritici assessed as inhibition of mycelia growth at 100 ppm; type: functional, organism-based
Amaranthus retroflexus [14] = assay: Herbicidal activity against Amaranthus retroflexus assessed as growth inhibition at 1 kg/ha postemergence treatment by glasshouse test; type: functional; details: post-emergence, read-out: GI; method in brief: as §1
Pyrenophora teres [15] = assay: Fungicidal activity against Pyrenophora teres assessed as inhibition of disease development in compound treated leaf pieces at 60 ppm relative to untreated control (barley-preventative); type: functional; method in brief: as §3
Plasmopara viticola [16] = assay: Fungicidal activity against Plasmopara viticola assessed as inhibition of disease development in compound treated leaf pieces at 60 ppm relative to untreated control (grapevine-preventative); type: functional; method in brief: as §3
Puccinia triticina [17] = assay: Fungicidal activity against Puccinia triticina assessed as inhibition of disease development in compound treated leaf pieces at 20 ppm relative to untreated control (wheat-curative); type: functional
Method in brief: (§5)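 Curative wheat leaf-piece test against Puccinia triticina. Leaf pieces inoculated with spores first, then treated with formulated compound at 200, 60 or 20 ppm. Disease scored 3–9 days after inoculation as percent inhibition versus untreated controls. Values are the mean across replicates.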

[18] = tested on: Blumeria graminis f. sp. tritici; assay: Fungicidal activity against Blumeria graminis f. sp. tritici assessed as inhibition of disease development in compound treated leaf pieces at 200 ppm relative to untreated control (wheat-preventative); type: functional
Phytophthora infestans [19] = assay: Fungicidal activity against Phytophthora infestans assessed as inhibition of disease development in compound treated leaf pieces at 20 ppm relative to untreated control (tomato-preventative); type: functional; method in brief: as §3
Fusarium graminearum = assay: Fungicidal activity against Fusarium graminearum assessed as inhibition of mycelia growth at 2 ppm; type: functional, organism-based
Method in brief: (§6)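 Mycelial growth test in 96-well plates: compound incorporated into artificial growth medium at 2 ppm, two replicates per rate. Each well scored 99 for complete, 55 for partial or 0 for no inhibition. Values are the mean across replicates; azoxystrobin and prochloraz used as positive controls.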

[20] = tested on: Blumeria graminis f. sp. tritici; assay: Fungicidal activity against Blumeria graminis f. sp. tritici assessed as inhibition of disease development in compound treated leaf pieces at 60 ppm relative to untreated control (wheat-preventative); type: functional
Echinochloa crus-galli [21] = assay: Herbicidal activity against Echinochloa crus-galli (barnyard grass) at 1.5 kg/ha preemergence treatment measured after 10 days by glasshouse test; type: functional; details: pre-emergence, 240 h; method in brief: as §4
Plasmopara viticola [22] = assay: Fungicidal activity against Plasmopara viticola assessed as inhibition of disease development in compound treated leaf pieces at 20 ppm relative to untreated control (grapevine-preventative); type: functional; method in brief: as §3
Phytophthora infestans [23] = assay: Fungicidal activity against Phytophthora infestans assessed as inhibition of disease development in compound treated leaf pieces at 200 ppm relative to untreated control (tomato-preventative); type: functional; method in brief: as §3
Alternaria solani [24] = assay: Fungicidal activity against Alternaria solani assessed as inhibition of disease development in compound treated leaf pieces at 200 ppm relative to untreated control (tomato-preventative); type: functional; method in brief: as §3
Puccinia triticina [25] = assay: Fungicidal activity against Puccinia triticina assessed as inhibition of disease development in compound treated leaf pieces at 200 ppm relative to untreated control (wheat-curative); type: functional; method in brief: as §5
Digitaria sanguinalis [26] = assay: Herbicidal activity against Digitaria sanguinalis (hairy crabgrass) assessed as growth inhibition at 1 kg/ha preemergence treatment by glasshouse test; type: functional; details: pre-emergence, read-out: GI; method in brief: as §1
Alternaria solani [27] = assay: Fungicidal activity against Alternaria solani assessed as inhibition of mycelia growth at 2 ppm; type: functional, organism-based; method in brief: as §6
Brassica napus [28] = assay: Herbicidal activity against Brassica napus (oilseed rape) at 1.5 kg/ha preemergence treatment measured after 10 days by glasshouse test; type: functional; details: pre-emergence, 240 h; method in brief: as §4
Puccinia triticina [29] = assay: Fungicidal activity against Puccinia triticina assessed as inhibition of disease development in compound treated leaf pieces at 200 ppm relative to untreated control (wheat-preventative); type: functional; method in brief: as §3
Lolium perenne [30] = assay: Herbicidal activity against Lolium perenne (perennial ryegrass) assessed as growth inhibition at 1 kg/ha preemergence treatment by glasshouse test; type: functional; details: pre-emergence, read-out: GI; method in brief: as §1
Heliothis virescens = assay: Insecticidal activity against Lepidoptera Heliothis virescens (tobacco budworm) assessed as mortality at 1000 ppm by leaf-disk assay; type: functional, organism-based
Method in brief: (§7)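 Leaf-disk assay at 1000 ppm, three replicates. Plates kept 5–9 days in controlled-environment cabinets. Mortality judged against untreated wells: 99 for significant mortality, 0 otherwise. Values are the mean of three; thiamethoxam and indoxacarb used as positive controls.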

Echinochloa crus-galli [31] = assay: Herbicidal activity against Echinochloa crus-galli (barnyard grass) at 1.5 kg/ha postemergence treatment measured after 10 days by glasshouse test; type: functional; details: post-emergence, 240 h; method in brief: as §4
Puccinia triticina [32] = assay: Fungicidal activity against Puccinia triticina assessed as inhibition of disease development in compound treated leaf pieces at 60 ppm relative to untreated control (wheat-preventative); type: functional; method in brief: as §3
Aphididae = assay: Insecticidal activity against Aphididae (aphids) assessed as mortality at 1000 ppm by leaf-disk assay; type: functional, organism-based; method in brief: as §7
Alternaria solani [33] = assay: Fungicidal activity against Alternaria solani assessed as inhibition of disease development in compound treated leaf pieces at 60 ppm relative to untreated control (tomato-preventative); type: functional; method in brief: as §3
Pythium dissimile = assay: Fungicidal activity against Pythium dissimile assessed as inhibition of mycelia growth at 2 ppm; type: functional, organism-based; method in brief: as §6
Puccinia triticina [34] = assay: Fungicidal activity against Puccinia triticina assessed as inhibition of disease development in compound treated leaf pieces at 60 ppm relative to untreated control (wheat-curative); type: functional; method in brief: as §5
Botrytis cinerea = assay: Fungicidal activity against Botryotinia fuckeliana assessed as inhibition of mycelia growth at 2 ppm; type: functional, organism-based; method in brief: as §6
Stellaria media [35] = assay: Herbicidal activity against Stellaria media assessed as growth inhibition at 1 kg/ha preemergence treatment by glasshouse test; type: functional; details: pre-emergence, read-out: GI; method in brief: as §1
Parastagonospora nodorum = assay: Fungicidal activity against Phaeosphaeria nodorum assessed as inhibition of disease development in compound treated leaf pieces at 20 ppm relative to untreated control (wheat preventative); type: functional; method in brief: as §3
Plasmopara viticola [36] = assay: Fungicidal activity against Plasmopara viticola assessed as inhibition of disease development in compound treated leaf pieces at 200 ppm relative to untreated control (grapevine-preventative); type: functional; method in brief: as §3
Pyrenophora teres [37] = assay: Fungicidal activity against Pyrenophora teres assessed as inhibition of disease development in compound treated leaf pieces at 200 ppm relative to untreated control (barley-preventative); type: functional; method in brief: as §3

CC(C)Nc1nc(Cl)nc(NCc2ccc(Cl)nc2)n1
inhibition of growth at 1000 g/ha (Stellaria media [1]): 100% | Activity (Triticum aestivum [2]): Toxic | inhibition (Phytophthora infestans [3]): inactive | inhibition of growth at 10 ppm (Arabidopsis thaliana): 99% | inhibition at 20 ppm (Pyrenophora teres [4]): 0% | inhibition at 1500 g/ha (Brassica napus [5]): 100% | inhibition of growth at 32 ppm (Poa annua): 0% | inhibition at 20 ppm [6]: 0% | inhibition of growth at 1000 g/ha (Lolium perenne [7]): 80% | inhibition of growth at 1000 g/ha (Amaranthus retroflexus [8]): 100% | inhibition at 60 ppm (Phytophthora infestans [9]): 0% | inhibition at 20 ppm (Puccinia triticina [10]): 0% | inhibition at 20 ppm (Alternaria solani [11]): 0% | inhibition of growth at 1000 g/ha (Digitaria sanguinalis [12]): 0% | Activity (Triticum aestivum [13]): Toxic | inhibition (Zymoseptoria tritici): Active | inhibition of growth at 1000 g/ha (Amaranthus retroflexus [14]): 100% | inhibition at 60 ppm (Pyrenophora teres [15]): 0% | inhibition at 60 ppm (Plasmopara viticola [16]): 0% | inhibition at 20 ppm (Puccinia triticina [17]): 100% | inhibition at 200 ppm [18]: 90% | inhibition at 20 ppm (Phytophthora infestans [19]): 0% | inhibition (Fusarium graminearum): inactive | inhibition at 60 ppm [20]: 0% | inhibition at 1500 g/ha (Echinochloa crus-galli [21]): 68.9% | inhibition at 20 ppm (Plasmopara viticola [22]): 0% | inhibition at 200 ppm (Phytophthora infestans [23]): 0% | inhibition at 200 ppm (Alternaria solani [24]): 0% | inhibition at 200 ppm (Puccinia triticina [25]): 100% | inhibition of growth at 1000 g/ha (Digitaria sanguinalis [26]): 0% | inhibition (Alternaria solani [27]): inactive | inhibition at 1500 g/ha (Brassica napus [28]): 100% | inhibition at 200 ppm (Puccinia triticina [29]): 100% | inhibition of growth at 1000 g/ha (Lolium perenne [30]): 70% | mortality (Heliothis virescens): inactive | inhibition at 1500 g/ha (Echinochloa crus-galli [31]): 68.6% | inhibition at 60 ppm (Puccinia triticina [32]): 70% | mortality (Aphididae): inactive | inhibition at 60 ppm (Alternaria solani [33]): 0% | inhibition (Pythium dissimile): inactive | inhibition at 60 ppm (Puccinia triticina [34]): 100% | inhibition (Botrytis cinerea): inactive | inhibition of growth at 1000 g/ha (Stellaria media [35]): 80% | inhibition at 20 ppm (Parastagonospora nodorum): 0% | inhibition at 200 ppm (Plasmopara viticola [36]): 0% | inhibition at 200 ppm (Pyrenophora teres [37]): 0%
